Assay results as given in ChEMBL document CHEMBL1135662, “Effects of isoprenoid analogues of SDB-ethylenediamine on multidrug resistant tumor cells alone and in combination with chemotherapeutic drugs” (J Med Chem, 2002).
Structures can show the parent of a compound that is named as a salt.

What was measured:
[1] = Inhibitory concentration against the growth of 2SC/20 cell line after 72 hr of drug exposure by MTT test; format: functional, Cricetulus griseus
Outline: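 Syrian hamster embryo fibroblasts (parental line or its colchicine-selected Pgp-positive 2SC/20 subline), grown in DMEM with 5% FBS at 37 °C, 5% CO2; selective agent withdrawn 2 days before use. (3–4) × 10³ cells per well, treated 16 h after plating, exposed 72 h. MTT (2 mg/mL solution) added for 3 h, formazan dissolved in acidified DMSO, absorbance read at 540 nm.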

[2] = Inhibitory concentration against the growth of HET-SR-2SC-LNM cell line after 72 hr of drug exposure by MTT test; format: functional, Cricetulus griseus
[3] = Inhibitory concentration against the growth of 2SC/20 cell line after 72 hr of drug exposure by MTT test; conditions: Mesocricetus auratus
[4] = Inhibitory concentration against the growth of HET-SR-2SC-LNM cell line after 72 hr of drug exposure by MTT test; conditions: Mesocricetus auratus
[5] = Cytotoxicity against cell line McA RH 7777 determined by MTT test; format: functional; conditions: Rattus norvegicus, McA-RH7777
Homo sapiens [6] = species: Homo sapiens; test: Cytotoxicity against cell line mS/0.5 and pgp determined by MTT test; format: functional
[7] = Index of sensitisation (IS)in presence of VBL and 2SC/2O; format: functional
Outline: (§1)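 HET-SR-2SC-LNM or 2SC/20 cells exposed for 72 h to a vinblastine or adriamycin dose series, alone or with modulator at 5 µM. IC50 by MTT (540 nm). IS is the mean IC50 with the drug alone divided by the mean IC50 with drug plus modulator. Four repeats.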

Homo sapiens [8] = species: Homo sapiens; test: Cytotoxicity against cell line mS determined by MTT test; format: functional
[9] = Cytotoxicity against cell line HET-SR-2SC-LNM determined by MTT test; conditions: Mesocricetus auratus
[10] = Index of sensitisation (IS)in presence of VBL and HET-SR-2SC-LNM; format: functional; outline: as §1
K562 [11] = test: Cytotoxicity against cell line K562i/S9 and pgp determined by MTT test; format: functional, cell-based; conditions: Homo sapiens
Outline: (§2)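 MTT assay after 72 h exposure, in duplicate. Human lung carcinoma COR L23/P and its adriamycin-selected MRP-mediated subline COR L23/R seeded at 5×10^3 per 200 µL. K562 leukemia cells and K562 transduced with human MDR1 (not drug-selected) seeded at 3×10^4 per 200 µL. Non-fibroblast lines grown in RPMI-1640 with 5% FBS. MTT 3 h, read at 540 nm. Mean ± SE of three experiments.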

[12] = Cytotoxicity against cell line […] and MRP determined by MTT test; format: functional; conditions: Homo sapiens
Outline: as §2, with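 “µL.” for “µL. Non-fibroblast lines grown in RPMI-1640 with 5% FBS.”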

[13] = Cytotoxicity against cell line COR/L23P determined by MTT test; format: functional; conditions: Homo sapiens
Outline: as §2, with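 “µL.” for “µL. Non-fibroblast lines grown in RPMI-1640 with 5% FBS.”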

[14] = Index of sensitisation (IS)in presence of ADM and HET-SR-2SC-LNM; format: functional; outline: as §1
[15] = Cytotoxicity against cell line McA RH 7777/0.4 and Pgp determined by MTT test; format: functional; conditions: Rattus norvegicus, McA-RH7777
K562 [16] = test: Cytotoxicity against cell line K562 determined by MTT test; format: functional, cell-based; conditions: Homo sapiens; outline: as §2
[17] = Index of sensitisation (IS)in presence of ADM and 2SC/2O; format: functional; outline: as §1
[18] = Cytotoxicity against cell line 2SC/20 determined by MTT test; conditions: Mesocricetus auratus
[19] = Index of sensitisation (IS) calculated as mean IC50 for cells incubated with VBL and of 2SC/2O; format: functional; outline: as §1
[20] = Index of sensitisation (IS) calculated as mean IC50 for cells incubated with ADM and of HET-SR-2SC-LNM; format: functional; outline: as §1
[21] = Cytotoxicity against cell line 2SC/20 of hamster determined by MTT test; conditions: Mesocricetus auratus
[22] = Cytotoxicity against cell line HET-SR-2SC-LNM of hamster determined by MTT test; conditions: Mesocricetus auratus
[23] = Index of sensitisation (IS) calculated as mean IC50 for cells incubated with ADM and of 2SC/2O; format: functional; outline: as §1
[24] = Cytotoxicity against cell line COR/L23R and MRP determined by MTT test; format: functional; conditions: Homo sapiens, COR-L23/R; outline: as §2
[25] = Partition coefficient (logP); format: physicochemical; conditions: octanol/water
[26] = Index of sensitisation (IS) calculated as mean IC50 for cells incubated with VBL and of HET-SR-2SC-LNM; format: functional; outline: as §1
[27] = Intracellular uptake of drug in presence of 3H VBL and VRP in HET-SR-2SC-LNM cell line; conditions: Mesocricetus auratus
[28] = Intracellular uptake of drug in presence of 3H VBL and in absence of VRP in 2SC/20 cell line; conditions: Mesocricetus auratus
[29] = Intracellular uptake of drug in presence of 3H VBL and absence of VRPin HET-SR-2SC-LNM cell line; conditions: Mesocricetus auratus
[30] = Intracellular uptake of drug in presence of ADM and in absence of VRP in 2SC/20 cell line; conditions: Mesocricetus auratus
[31] = Intracellular uptake of drug in presence of 3H VBL and VRP in 2SC/20 cell line; conditions: Mesocricetus auratus
[32] = Intracellular uptake of drug in presence of ADM and VRP in 2SC/20 cell line; conditions: Mesocricetus auratus
[33] = Intracellular uptake of drug in presence of ADM and VRP in HET-SR-2SC-LNM cell line; conditions: Mesocricetus auratus
[34] = Intracellular uptake of drug in presence of ADM and absence of VRPin HET-SR-2SC-LNM cell line; conditions: Mesocricetus auratus
[35] = Cytotoxicity against HET-SR-2SC-LNM cell line of hamster determined by MTT test; conditions: Mesocricetus auratus

## BLEOMYCIN
[1]
  IC50: 0.517 µM
[2]
  IC50: 0.519 µM

## CC[C@]1(O)C[C@@H]2CN(CCc3c([nH]c4ccccc34)[C@@](C(=O)OC)(c3cc4c(cc3OC)N(C)[C@H]3[C@@](O)(C(=O)OC)[C@H](OC(C)=O)[C@]5(CC)C=CCN6CC[C@]43[C@@H]65)C2)C1 [VINBLASTINE]
[3]
  IC50: 0.246 µM
[4]
  IC50: 0.018 µM

## COc1ccc(CNCCN(C/C=C(\C)CC/C=C(\C)CC/C=C(\C)CC/C=C(\C)CC/C=C(\C)CC/C=C(\C)CC/C=C(\C)CC/C=C(\C)CCC=C(C)C)Cc2ccc(OC)c(OC)c2)cc1OC
[5]
  IC50: 65 µM
Homo sapiens [6]
  IC50: 45 µM
[7]
  IS: 4
Homo sapiens [8]
  IC50: 86 µM
[9]
  IC50: 80 µM
[10]
  IS: 1
K562 [11]
  IC50: 250 µM
[12]
  IC50: > 200 µM
[13]
  IC50: > 200 µM
[14]
  IS: 2
[15]
  IC50: 55 µM
K562 [16]
  IC50: 250 µM
[17]
  IS: 6
[18]
  IC50: 20 µM

## COc1ccc(CNCCN(C/C=C(\C)CCC=C(C)C)Cc2ccc(OC)c(OC)c2)cc1OC.Cl
[5]
  IC50: 55 µM
[19]
  IS: 11
Homo sapiens [6]
  IC50: 18 µM
Homo sapiens [8]
  IC50: 40 µM
K562 [11]
  IC50: 125 µM
[13]
  IC50: 25 µM
[15]
  IC50: 20 µM
K562 [16]
  IC50: 125 µM
[20]
  IS: 2
[21]
  IC50: 10 µM
[22]
  IC50: 15 µM
[23]
  IS: 12
[24]
  IC50: 13 µM
[25]
  logP: 4.51
[26]
  IS: 8

## COc1cc2c(c(OC)c1OC)-c1ccc(OC)c(=O)cc1[C@@H](NC(C)=O)CC2 [COLCHICINE]
[3]
  IC50: 0.5 µM
[4]
  IC50: 0.025 µM

## COc1ccc(CCN(C)CCCC(C#N)(c2ccc(OC)c(OC)c2)C(C)C)cc1OC (configuration not stated) [VERAPAMIL HYDROCHLORIDE]
Homo sapiens [6]
  IC50: 230 µM
[27]
  drug uptake: 29 pmol/mg protein
[7]
  IS: 11
[10]
  IS: 4
[28]
  drug uptake: 10 pmol/mg protein
K562 [11]
  IC50: 100 µM
[29]
  drug uptake: 22 pmol/mg protein
[14]
  IS: 2
[15]
  IC50: 470 µM
K562 [16]
  IC50: 100 µM
[30]
  drug uptake: 132 pmol/30 min
[31]
  drug uptake: 23 pmol/mg protein
[17]
  IS: 11
[32]
  drug uptake: 289 pmol/30 min
[33]
  drug uptake: 310 pmol/30 min
[34]
  drug uptake: 235 pmol/30 min

## COc1ccc(CNCCN(C/C=C(\C)CC/C=C(\C)CCC=C(C)C)Cc2ccc(OC)c(OC)c2)cc1OC
[19]
  IS: 12
[9]
  IC50: 35 µM
[20]
  IS: 2
[21]
  IC50: 13 µM
[23]
  IS: 12
[26]
  IS: 6

## COc1cccc2c1C(=O)c1c(O)c3c(c(O)c1C2=O)C[C@@](O)(C(=O)CO)C[C@@H]3O[C@H]1C[C@H](N)[C@H](O)[C@H](C)O1 [DOXORUBICIN]
[3]
  IC50: 0.62 µM
[4]
  IC50: 0.052 µM

## COc1ccc(CNCCNCc2ccc(OC)c(OC)c2)cc1OC
[21]
  IC50: 470 µM
[35]
  IC50: 520 µM
[25]
  logP: 3.78
